Results on one molecule are retold here after ChEMBL document CHEMBL3098049, “Concise synthesis and biological evaluation of 2-Aroyl-5-amino benzo[b]thiophene derivatives as a novel class of potent antimitotic agents” (J Med Chem, 2013).

Broadly, the inhibition is the relative decrease from the control value, in per cent. A lower inhibition goes with a weak effect. As usually defined, the IC50 is the point on the concentration scale where inhibition reaches its midpoint.

Series [1] deals with T1, Tubulin (Homo sapiens) (UniProt P68371+Q9H4B7+P0DPH7+P68366+Q13509+Q71U36+P04350+Q3ZCM7+P07437+P68363+Q9BQE3+Q6PEY2+Q13885+Q9BVA1+Q9BUF5). Briefly: Displacement of [3H]-colchicine from tubulin (unknown origin) at 1 uM after 10 mins relative to control. It is filed as protein-complex assay. In general terms: In a radioligand displacement assay an active substance lowers the binding of a labelled ligand.

Series [2] deals with PBL. Description: Cytotoxicity against PHA-stimulated human PBL assessed as growth inhibition after 72 hrs by MTT assay. In kind it is cell-based. The procedure, abridged: (§1)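 Human PBL from healthy donors were isolated on a density gradient, washed, and held overnight in RPMI-1640 with 10% FBS. For proliferating cultures, nonadherent cells were resuspended at 5 × 10⁵ cells/mL with 2.5 μg/mL PHA; resting PBL received no PHA. Cells were exposed to varying compound concentrations, and viability was read by MTT after 72 h. IC50 is the concentration reducing growth by 50%, as the mean of three independent experiments.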
On the technique in general: Tetrazolium assays rely on reduction of a dye to a coloured formazan, in cell work by metabolically active cells.

Series [3] relates to HeLa. Description: Cell cycle arrest in human HeLa cells assessed as accumulation at G2/M phase at 10 nM after 24 hrs by propidium iodide staining-based flow cytometric analysis. It is filed as functional. The method in brief:
(§2)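 HeLa cells (5 × 10⁵) treated for 24 h. Harvested, fixed in 70% ethanol chilled to 0 °C, then suspended in RNase with 0.1% Triton X-100. DNA stained with PI, analysed by flow cytometry as DNA-content histograms. Mean of three independent experiments.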

A further series has as its system L1210. Description: Cytotoxicity against mouse L1210 cells assessed as growth inhibition after 48 hrs by coulter counting analysis. It is filed as functional, cell-based. The note with it: L1210, 48 h. The procedure, abridged:
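Cells suspended at (3−5) × 10⁵ cells/mL and mixed 1:1 with compound dilutions. Incubated 48 h at 37 °C, counted with a Coulter counter. IC₅₀ = concentration inhibiting proliferation by 50%. Mean of at least three independent experiments.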

Series [4] relates to MNNG-HOS. Description: Antitumor activity against human MNNG-HOS cells xenografted in Balb/c-nu mouse assessed as tumor growth inhibition at 50 mg/kg, ip measured on day 18 relative to vehicle-treated control. In kind it is functional. The note with it: HOS-TE85, ip, 432 h, route intraperitoneal, read-out: TGI. The procedure, abridged: (§3)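 MNNG/HOS osteosarcoma cells grown to exponential phase, suspended in FBS-free MEM (10⁷ cells/mL), 0.1 mL injected into back hypodermis of nude mice. At ~100 mm³, 12 mice randomised to three groups (vehicle, CA-4P in isotonic saline, test in 5% DMSO/olive oil). 50 mg/kg ip at 0.01 mL/g on days 0, 3, 6, 9. Tumour volume and body weight tracked; tumours excised and weighed day 18; […].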
A general note: In xenograft studies the graft and the host belong to different species.

The subject of series [5] is PBL. Briefly: Cytotoxicity against resting phase of human PBL assessed as growth inhibition after 72 hrs by MTT assay. In kind it is cell-based. The procedure, abridged:
as §1

Series [6] concerns HeLa. Briefly: Induction of mitochondrial membrane depolarization in human HeLa cells after 24 to 48 hrs by JC-1 staining-based fluorescence assay. In kind it is functional, cell-based. The method in brief:
(§4)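 HeLa cells treated 24 or 48 h, then stained with JC-1. Cells with depolarised mitochondria quantified by flow cytometry. Mean of three independent experiments.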

In series [7] the target is T1, Tubulin (Homo sapiens). Briefly: Displacement of [3H]-colchicine from tubulin (unknown origin) at 5 uM after 10 mins relative to control. In kind it is protein-complex assay.
Series [8] deals with HeLa. Description: Cell cycle arrest in human HeLa cells assessed as accumulation at G2/M phase after 24 hrs by propidium iodide staining-based flow cytometric analysis. It is filed as functional. The procedure, abridged:
as §2

Series [9] can be described thus: Selectivity ratio of IC50 for HUVEC to IC50 for human Molt4/C8 cells. In kind it is ADME, cell-based. The conditions noted are these: HUVEC and Molt4/C8 cells, read-out: Ratio IC50.
Series [10] concerns HeLa. Briefly: Induction of apoptosis in human HeLa cells assessed as caspase-3 cleavage at 10 to 100 nM after 24 to 48 hrs by Western blot analysis. It is filed as functional, cell-based. The procedure, abridged:
(§5)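 HeLa cultures treated 24 or 48 h, washed in cold PBS, lysed 30 min at 0 °C, clarified at 15000g. 20 μg protein run on 7.5−15% gradient SDS-PAGE and blotted to PVDF. Primary antibodies 2 h at room temperature, peroxidase secondary 60 min, ECL detection. Membranes stripped and reprobed for β-actin as loading control.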

Series [11] concerns MNNG-HOS. Description: Cytotoxicity against human MNNG-HOS cells. In kind it is functional, cell-based. The note with it: HOS-TE85.
For series [12], the system named is MNNG-HOS. Description: Antitumor activity against human MNNG-HOS cells xenografted in Balb/c-nu mouse assessed as reduction in tumor weight at 50 mg/kg, ip administered once every 3 days for 9 days measured after day 18. It is filed as functional, organism-based. Details: dose 50 mg/kg. The conditions noted are these: HOS-TE85. The procedure, abridged: as §3

In series [13] the test system is Jurkat. Description: Cell cycle arrest in human Jurkat cells assessed as accumulation at G2/M phase after 24 hrs by propidium iodide staining-based flow cytometric analysis. In kind it is functional. The procedure, abridged:
(§6)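 Jurkat cells treated for 24 h, fixed, PI-labelled and analysed by flow cytometry for cell-cycle phase distribution. Mean of three independent experiments.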

Series [14] relates to MNNG-HOS. Briefly: Antitumor activity against human MNNG-HOS cells xenografted in Balb/c-nu mouse assessed as tumor growth inhibition at 50 mg/kg, ip measured after 3 days. Set-up: dose 50 mg/kg. In kind it is functional, organism-based. The conditions noted are these: HOS-TE85.
A short description of series [15]: Selectivity ratio of IC50 for HUVEC to IC50 for human CEM/0 cells. The note with it: HUVEC and CEM/0 cells, read-out: Ratio IC50. In kind it is ADME, cell-based.
Series [16] relates to HeLa. Briefly: Downregulation of cdc25c protein expression in human HeLa cells at 10 to 100 nM after 24 to 48 hrs by Western blot analysis. In kind it is functional, cell-based. The procedure, abridged: as §5
Series [17] concerns HeLa. Description: Induction of mitochondrial membrane depolarization in human HeLa cells at 15 to 250 nM by JC-1 staining-based fluorescence assay. It is filed as functional, cell-based. The note with it: TDE = time-dependent effect. The method in brief:
as §4

In series [18] the target is T2, M-phase inducer phosphatase 3 (Homo sapiens) (UniProt P30307).
T2 sequence (whole entry): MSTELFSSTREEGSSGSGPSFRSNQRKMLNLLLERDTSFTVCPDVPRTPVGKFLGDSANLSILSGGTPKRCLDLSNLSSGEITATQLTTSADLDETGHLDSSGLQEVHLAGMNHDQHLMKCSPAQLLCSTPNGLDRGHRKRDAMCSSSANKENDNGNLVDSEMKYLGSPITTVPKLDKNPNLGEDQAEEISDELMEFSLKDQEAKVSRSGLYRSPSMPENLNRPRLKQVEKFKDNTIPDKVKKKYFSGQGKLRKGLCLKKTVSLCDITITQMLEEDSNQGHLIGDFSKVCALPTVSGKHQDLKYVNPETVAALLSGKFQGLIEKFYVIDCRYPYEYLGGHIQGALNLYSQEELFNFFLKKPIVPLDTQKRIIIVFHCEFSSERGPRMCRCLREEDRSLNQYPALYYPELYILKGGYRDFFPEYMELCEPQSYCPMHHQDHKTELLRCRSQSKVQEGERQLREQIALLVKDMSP
Description: Increase of cdc25c phosphorylation at Ser216 in human HeLa cells at 10 to 100 nM after 24 hrs by Western blot analysis. In kind it is cell-based. The method in brief: as §5

In series [19] the test system is HeLa. Briefly: Induction of mitochondrial ROS generation in human HeLa cells after 24 to 48 hrs by H2-DCFDA staining-based flow cytometric analysis. It is filed as functional, cell-based. The method in brief: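 HeLa cells incubated 24 or 48 h with compound, stained with H₂-DCFDA, and intracellular ROS measured by flow cytometry. Mean of three independent experiments.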

Series [20] relates to HeLa. Briefly: Cell cycle arrest in human HeLa cells assessed as reduction in S phase up to 60 nM after 24 hrs by propidium iodide staining-based flow cytometric analysis. It is filed as functional. The method in brief: as §2
Series [21] has as its system Jurkat. Briefly: Cell cycle arrest in human Jurkat cells assessed as accumulation at G2/M phase at 10 nM after 24 hrs by propidium iodide staining-based flow cytometric analysis. In kind it is functional. The method in brief: as §6

Active and inactive are the calls of the source. The rule behind the calls is not given here.

With `COc1cc(C(=O)c2cc3cc(N)cc(OC)c3s2)cc(OC)c1OC`, the inhibition at Tubulin (Homo sapiens) [1] amounted to 89%; on Tubulin (Homo sapiens) [7] it was 97%. Besides, the IC50 in the series on PBL [2] came out at 20.6 µM; in the series on L1210 it was 0.005 µM; with PBL [5], 24.7 µM; in the series with MNNG-HOS [11], 0.001 µM. Besides, the result (in the series with HeLa [3]; in the series on HeLa [10]; with MNNG-HOS [12]; in the series on HeLa [16]; in series [18]; in the series with HeLa [20]) was Active. Moreover, in the series with Jurkat [21], the outcome was Active. Also, the inhibition in vivo at 50 mg/kg in the series with MNNG-HOS [4] turned out to be 62%. The Activity entry in the series with HeLa [6] was “Dose-dependent effect”; in the series with HeLa [8], “Dose-dependent effect”; in the series on Jurkat [13] it was “Dose-dependent effect”; in the series with HeLa [17], “tde”; in the series on HeLa [19], “Dose-dependent effect”. Further, the selectivity ratio in series [9] and in series [15] was 460 in each case. Moreover, the TGI result in the series on MNNG-HOS [14] is “Active”.
